Reference: ChEMBL document CHEMBL3120072, “Alkynyl-coumarinyl ethers as MAO-B inhibitors” (Bioorg Med Chem, 2014)

Assays:
[1] = molecular target: T1, Amine oxidase [flavin-containing] B (Homo sapiens, UniProt P27338); experiment: Inhibition of human recombinant MAO-B expressed in baculovirus infected insect cells assessed as hydrogen peroxide production using p-tyramine as substrate incubated for 30 mins prior to substrate addition measured for 45 mins by Amplex Red monoamine oxidase assay
T1 sequence (P27338 whole entry): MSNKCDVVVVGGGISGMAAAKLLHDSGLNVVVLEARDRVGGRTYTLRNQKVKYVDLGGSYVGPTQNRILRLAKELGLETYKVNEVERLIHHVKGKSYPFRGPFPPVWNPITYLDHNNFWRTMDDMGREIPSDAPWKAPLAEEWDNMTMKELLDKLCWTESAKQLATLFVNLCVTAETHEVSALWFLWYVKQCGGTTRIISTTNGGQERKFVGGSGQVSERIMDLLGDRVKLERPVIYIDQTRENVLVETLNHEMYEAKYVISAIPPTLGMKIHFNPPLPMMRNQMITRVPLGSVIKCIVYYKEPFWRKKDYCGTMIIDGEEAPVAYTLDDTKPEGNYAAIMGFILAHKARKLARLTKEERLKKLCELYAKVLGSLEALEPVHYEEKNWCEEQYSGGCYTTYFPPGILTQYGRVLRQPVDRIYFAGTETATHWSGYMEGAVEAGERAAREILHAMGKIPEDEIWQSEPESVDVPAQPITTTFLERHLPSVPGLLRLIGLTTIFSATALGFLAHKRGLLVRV
Summary of the method: (§1)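 Human recombinant enzyme in 50 mM sodium phosphate pH 7.4. Test compound in DMSO preincubated with enzyme for 30 min at room temperature. Reaction started with p-tyramine (final 150 µM) plus Amplex Red/HRP and kept in the dark. Resorufin fluorescence (ex 544, em 590 nm) read over 45 min. IC50 values from three experiments.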

[2] = molecular target: T2, Amine oxidase [flavin-containing] A (Homo sapiens, UniProt P21397); experiment: Inhibition of human recombinant MAO-A expressed in baculovirus infected insect cells assessed as hydrogen peroxide production using p-tyramine as substrate incubated for 30 mins prior to substrate addition measured for 45 mins by Amplex Red monoamine oxidase assay; summary of the method: as §1
T2 sequence (P21397 whole entry): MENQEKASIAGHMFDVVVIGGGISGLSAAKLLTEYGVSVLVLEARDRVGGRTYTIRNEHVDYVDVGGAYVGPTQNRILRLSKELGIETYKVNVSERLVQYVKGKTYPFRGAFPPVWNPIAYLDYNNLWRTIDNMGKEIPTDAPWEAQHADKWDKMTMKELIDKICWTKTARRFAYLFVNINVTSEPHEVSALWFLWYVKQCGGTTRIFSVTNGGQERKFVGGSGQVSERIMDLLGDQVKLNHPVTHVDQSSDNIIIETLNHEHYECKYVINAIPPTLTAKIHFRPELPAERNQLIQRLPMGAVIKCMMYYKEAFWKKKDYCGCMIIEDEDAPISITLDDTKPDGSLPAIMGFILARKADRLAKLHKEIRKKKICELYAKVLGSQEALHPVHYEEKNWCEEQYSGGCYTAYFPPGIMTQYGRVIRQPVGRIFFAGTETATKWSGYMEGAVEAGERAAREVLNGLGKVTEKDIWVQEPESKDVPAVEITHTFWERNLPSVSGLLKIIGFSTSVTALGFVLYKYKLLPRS

Homo sapiens = organism: Homo sapiens; experiment: Selectivity ratio of IC50 for human recombinant MAO-A to IC50 for human recombinant MAO-B
Summary of the method: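 Ratio calculated as IC50 (MAO-A) divided by IC50 (MAO-B), from Amplex Red assays with p-tyramine on human recombinant enzymes.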

[3] = Lipophilicity, log D of the compound at pH 7.4 by HPLC analysis; format: physicochemical; details: buffer
Summary of the method: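 Retention-based HPLC on a C18 column at 40 °C and 0.8 mL/min. Linear gradient with 10 mM ammonium acetate. UV read at 254 nm. Atenolol, metoprolol, diltiazem, labetalol and triphenylene used as references. Compounds injected from DMSO solutions (0.5 mg/mL) in duplicate.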

[4] = molecular target: T1, Amine oxidase [flavin-containing] B; experiment: Reversible inhibition of human MAO-B using p-tyramine as substrate at IC80 incubated for 1 hr prior to increasing substrate concentration measured for 5 hrs by fluorescence analysis
Summary of the method: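 Human MAO-B preincubated 1 h with inhibitor at about its IC80. Reaction started with p-tyramine (10 µM). After 22 min, substrate raised to a final 1 mM. Recovery of activity followed by fluorescence over 5 h.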

SMILES	IC50 [1]	IC50 [2]	Ratio IC50 (Homo sapiens)	logD [3]	inhibition (INH) [4]
C#CCCCOc1ccc2cc(C(=O)N3CCN(C(=O)OC(C)(C)C)CC3)c(=O)oc2c1	10000 nM	> 10000 nM			
C#CCCCOc1ccc2cc(NC(C)=O)c(=O)oc2c1	43.6 nM	930 nM	21		
CCCCCCOc1ccc2cc(C(=O)OC)c(=O)oc2c1	0.875 nM	66.1 nM	75	4.2	
C#CCCCCOc1ccc2oc(=O)c(C(=O)c3ccc(OC)cc3)cc2c1	> 10000 nM	> 10000 nM			
COC(=O)c1cc2ccc(OCCc3ccc(Cl)cc3)cc2oc1=O	1.41 nM	74.8 nM	53	3.9	
C#CCCCCOc1ccc2cc(NC(C)=O)c(=O)oc2c1	41.7 nM	66.8 nM	2		
C#CCCCOc1ccc2cc(C(=O)OC)c(=O)oc2c1	82.4 nM	953 nM	12		
C#CCOc1ccc2cc(C(=O)OC)c(=O)oc2c1	1790 nM	1570 nM	1		
COC(=O)c1cc2ccc(OC/C=C(\C)CCC=C(C)C)cc2oc1=O	78.9 nM	10000 nM	130		
C#CCCCCOc1ccc2ccc(=O)oc2c1	2.62 nM	367 nM	140		
CC(=O)Nc1cc2ccc(OCc3cccc(Cl)c3)cc2oc1=O	13.5 nM	62.7 nM	5		
C#CCCCOc1ccc2oc(=O)c(C(=O)OC)cc2c1	1440 nM	> 10000 nM	> 7		
C#CCCCCOc1ccc2c(c1)NC(=O)CC2	52.6 nM	> 10000 nM	> 190	1.6	
COC(=O)c1cc2cc(OCc3cccc(Cl)c3)ccc2oc1=O	31.5 nM	> 10000 nM	> 320		

Continued, values first:

IC50 [1]	IC50 [2]	Ratio IC50 (Homo sapiens)	logD [3]	inhibition (INH) [4]	SMILES
120 nM	> 10000 nM	> 83			COC(=O)c1cc2cc(OCCc3ccc(Cl)cc3)ccc2oc1=O
0.77 nM	59.9 nM	78			C#CCCCCOc1ccc2c(C)cc(=O)oc2c1
258 nM	818 nM	3			C#CCCOc1ccc2cc(C(=O)OC)c(=O)oc2c1
123 nM	> 10000 nM	> 81			C#CCCCCOc1ccc2oc(=O)c(C(=O)OC)cc2c1
2.96 nM	> 10000 nM	> 3400	4.3	Active	C#CCCCCOc1ccc2cc(-c3ccc(OC)cc3)c(=O)oc2c1
24.7 nM	> 10000 nM	> 400	2.4		C#CCCCCOc1ccc2oc(=O)c(NC(C)=O)cc2c1
91.8 nM	3520 nM	38			C#CCCCOc1ccc2ccc(=O)oc2c1
0.588 nM	77.2 nM	130	3.2		COC(=O)c1cc2ccc(OCc3cccc(F)c3)cc2oc1=O
535 nM	> 10000 nM	> 19	3.1		C#CCCCOc1ccc2cc(C(=O)c3ccc(OC)cc3)c(=O)oc2c1
> 10000 nM	> 10000 nM				C#CCCCOc1ccc2cc(C(=O)O)c(=O)oc2c1
> 10000 nM	> 10000 nM				C#CCCCOc1cccc2cc(C(=O)OC)c(=O)oc12
325 nM	> 10000 nM	> 31			COC(=O)c1cc2cc(OC/C=C(\C)CCC=C(C)C)ccc2oc1=O
852 nM	10000 nM	12			C#CCNCCOc1ccc2ccc(=O)oc2c1
18.2 nM	553 nM	30			C#CCCCOc1ccc2c(C)cc(=O)oc2c1
> 10000 nM	> 10000 nM				C#CCCCOc1ccc2cc(C(=O)Nc3ccc(F)cc3)c(=O)oc2c1
1.41 nM	9.64 nM	7	2.5	Active	C#CCCCCOc1ccc2cc(C(=O)OC)c(=O)oc2c1
67.1 nM	> 10000 nM	> 150	3.5		C#CCCCCOc1ccc2cc(C(=O)c3ccc(OC)cc3)c(=O)oc2c1
377 nM	2680 nM	7	0.5		C#CCNCCOc1ccc2cc(C(=O)OC)c(=O)oc2c1
				Active	C[C@H](NCc1ccc(OCc2cccc(F)c2)cc1)C(N)=O [SAFINAMIDE]
